Calls of active or inactive are those of the source. No cut-off for these calls is given here.
Assays:
Trichomonas vaginalis = test: Inhibition of Trichomonas vaginalis uridine nucleoside ribohydrolase using 5-fluorouridine as substrate at 0.04 to 200 uM after 40 mins by NMR spectrometric analysis
In short: (§1)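 UNH at 80 nM in 50 mM potassium phosphate, 0.3 M KCl, pH 6.5, with 10% 2H2O. Test compounds added from DMSO solutions and mixed thoroughly. Reaction read at the 40 min time point. Screening was done at 50 μM in mixtures of three. IC50 determinations used final assay concentrations from 200 μM to 0.04 μM.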

[1] = Inhibition of Trichomonas vaginalis uridine nucleoside ribohydrolase using 5-fluorouridine as substrate after 40 mins by NMR spectrometric analysis; in short: as §1

Structure (SMILES)	inhibition (Trichomonas vaginalis)	Active/inactive screening call (Trichomonas vaginalis)	IC50 [1] [nM]
CN[C@@H]1C[C@@H](c2ccc(Cl)c(Cl)c2)c2ccccc21 (relative stereo)	Active	–	–
COc1ccnc(C[S+]([O-])c2nc3cc(OC(F)F)ccc3[nH]2)c1OC (stereo unspecified) [PANTOPRAZOLE SODIUM]	–	Active	14500
CN(C)CCCN1c2ccccc2CCc2ccc(Cl)cc21	–	Active	–
CCC1=C[C@@H]2CN(C1)Cc1c([nH]c3ccccc13)[C@@](C(=O)OC)(c1cc3c(cc1OC)N(C)[C@H]1[C@@](O)(C(=O)OC)[C@H](OC(C)=O)[C@]4(CC)C=CCN5CC[C@]31[C@@H]54)C2	–	Active	–
COC(=O)C1=C(C)NC(C)=C(C(=O)OCC(C)C)C1c1ccccc1[N+](=O)[O-] (stereo unspecified)	–	Active	–
N[C@@H](C(=O)N[C@@H]1C(=O)N2C(C(=O)O)=C(CSc3c[nH]nn3)CS[C@H]12)c1ccc(O)cc1	–	Active	–
COCCCOc1ccnc(C[S+]([O-])c2nc3ccccc3[nH]2)c1C (stereo unspecified) [RABEPRAZOLE]	–	Active	300
CCOC(=O)C1=C(C)NC(C)=C(C(=O)OC)C1c1cccc([N+](=O)[O-])c1 (stereo unspecified)	–	Active	–
O=C1C(CC[S+]([O-])c2ccccc2)C(=O)N(c2ccccc2)N1c1ccccc1 (stereo unspecified)	–	Active	–
O=C(O[C@@H]1Cc2c(O)cc(O)cc2O[C@@H]1c1cc(O)c(O)c(O)c1)c1cc(O)c(O)c(O)c1	Active	–	–
CNC1=Nc2ccc(Cl)cc2C(c2ccccc2)=[N+]([O-])C1	Active	–	–
COC(=O)C1=C(C)NC(C)=C(C(=O)OC)C1c1ccccc1[N+](=O)[O-]	Active	–	–
N[C@@H](C(=O)N[C@@H]1C(=O)N2C(C(=O)O)=C(Cl)CS[C@H]12)c1ccccc1	–	Active	–
CC1=C(/C=C/C(C)=C/C=C/C(C)=C\C(=O)O)C(C)(C)CCC1	–	Active	–
Oc1cc2c(cc1O)[C@H]1c3ccccc3CN[C@@H]1CC2 (relative stereo)	–	Active	–
COC(=O)C1=C(C)NC(C)=C(C(=O)OCCN(C)Cc2ccccc2)C1c1cccc([N+](=O)[O-])c1 (stereo unspecified)	–	Active	–
Oc1ccc2c3c1O[C@H]1c4[nH]c5ccccc5c4C[C@@]4(O)[C@@H](C2)N(CC2CC2)CC[C@]314	Active	–	–
CC1=C(/C=C/C(C)=C/C=C/C(C)=C/C(=O)O)C(C)(C)CCC1	–	Active	–
CCOC(=O)C1=C(COCCN)NC(C)=C(C(=O)OC)C1c1ccccc1Cl (stereo unspecified)	Active	–	–
CN(C)[C@@H]1C(O)=C(C(N)=O)C(=O)[C@@]2(O)C(O)=C3C(=O)c4c(O)cccc4[C@@](C)(O)[C@H]3[C@H](O)[C@@H]12	–	Active	–
COc1ccc2[nH]c([S+]([O-])Cc3ncc(C)c(OC)c3C)nc2c1 (stereo unspecified) [OMEPRAZOLE]	–	Active	2300
Sc1ncnc2nc[nH]c12	–	Active	–
CC(=O)Oc1ccccc1C(=O)Nc1ncc([N+](=O)[O-])s1	Active	–	–
